Hits are enriched below; roughly 0.79% of the tested compounds scored in any of these assays.
Rin1-Abl PPI inh: blocks binding of human Rin1 to Abl; P00519+Q13671; TR-FRET Rin1/Abl binding, biochemical; inhibition, % at 7.35 µM; 0.4% of 360,000 active; in the data active = inhibition above about 5%, passing the limit was not always enough
PKA-R1A act: PKA-R1A complex activation. PKA-R1A dissociation, Cy5-IP20 fluorescence polarization; scaled: DMSO 0%, 113 µM cGMP 100%. activation, % at 11.4 µM. 0.083% of 340,000 active. AID 504707;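 active = percent activation above the mean of all tested compounds plus 3 SD, cut at about 19% in these data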;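 also: higher means more PKAc released from R1A so a rise in polarization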
PKA-R2B act: activators of human PKA-R2B complex; PKA-R2B holoenzyme dissociation, Cy5-IP20 fluorescence polarization; R2B truncated from residue 108, S112A mutant; 0% DMSO only, 100% 113 µM cGMP; activation, % at 11.4 µM; 0.079% of 340,000 active;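 active = activation above a cutoff set at the mean over all compounds plus 3 SD, cut at about 18% in these data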;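 also: higher means more holoenzyme dissociation and a rise in polarization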
Target sequence (P31323 whole entry, looked up, other chains not shown, the tested form may be a part): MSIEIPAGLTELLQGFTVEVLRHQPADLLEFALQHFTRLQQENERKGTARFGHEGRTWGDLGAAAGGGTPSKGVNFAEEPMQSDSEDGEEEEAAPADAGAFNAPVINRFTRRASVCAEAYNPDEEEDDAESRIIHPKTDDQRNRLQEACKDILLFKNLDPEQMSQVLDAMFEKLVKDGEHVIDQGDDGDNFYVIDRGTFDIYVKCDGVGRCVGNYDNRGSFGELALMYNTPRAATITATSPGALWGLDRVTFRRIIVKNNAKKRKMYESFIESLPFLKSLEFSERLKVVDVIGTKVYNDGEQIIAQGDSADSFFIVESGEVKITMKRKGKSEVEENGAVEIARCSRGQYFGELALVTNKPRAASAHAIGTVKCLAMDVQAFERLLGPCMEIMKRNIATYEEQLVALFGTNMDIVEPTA
UCH37 DUB inh: human UCH37 deubiquitinating enzyme inhibition | Q9Y5K5 | purified proteasome/UCH37, Ub-AMC cleavage fluorescence | inhibition, % (test concentration not listed) | 0.33% of 330,000 active | AID 588478;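 active = mean inhibition over replicate wells above about 20%, limit read from the data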;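 also: 0% = compound-free wells with enzyme and 100% = wells lacking proteasome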
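Signal – fluorescence, ex 355 nm, em 460 nm · System – Proteasome-bound UCH37 · Input – 0.15 nM proteasome as dispensed · Timing – 30 min preincubation with enzyme, 25 min cleavage at room temperature · Read-out basis – percent inhibition of cleavage signal versus uninhibited and no-proteasome wells · Medium – Tris-HCl pH 7.4 with ATP-MgCl2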
Starred values were filed as active, the others as inactive; . = no result shown.

SMILES	Rin1-Abl PPI inh	PKA-R1A act	PKA-R2B act	UCH37 DUB inh
O=C(CSc1nccn1-c1ncc(C(F)(F)F)cc1Cl)c1ccc(Cl)cc1	-1.0	-2.0	7.0	30.9*
COc1cc(/C=C2/C(=O)N(c3ccc(Br)cc3)N=C2C)cc(OC)c1OC	15.4*	-1.7	-17.3	2.9
Cc1c(C(=O)NCc2ccc3c(c2)OCCO3)sc(=O)n1Cc1ccc2c(c1)OCO2	-1.5	.	.	.
Cc1cc[n+](CC[n+]2ccc(C)cc2)cc1	-3.4	-1.5	7.6	-0.8
NC(=O)c1cccc(-c2ccnc3c2CC(C(=O)Nc2ccc(Cl)cc2)O3)c1 (stereo not given)	-3.1	.	.	.
C=CCN=C1N[C@@H](c2ccccc2)C(C(=O)OC)=C(C)N1CCOC	1.5	-13.6	-15.0	0.3
CC(=O)C1CCC2C3CCC4=CC(=O)CCC4(C)C3(Br)C(=O)CC12C (stereo not given)	-1.2	-0.3	3.4	2.0
O=C1C2C3C=CC(C3)C2C(=O)N1c1ccc2ccccc2n1 (stereo not given)	-2.8	-4.7	-3.8	31.6*
CC[C@@H](NC(=O)[C@@H](Cc1ccccc1)NC(=O)CC[C@H]1O[C@@H](n2ccc(=O)[nH]c2=O)[C@H](O)[C@@H]1O)c1ccccc1	1.2	.	.	.
COc1ccc(/C=C/C(=O)c2c(C)cc(C)[nH]c2=O)c2ccccc12	4.7	2.5	4.7	0.2
C=CCN(CC=C)Cc1cc(=O)oc2cc(C)ccc12	3.0	.	.	.
O=C(COC(=O)c1ccc([N+](=O)[O-])o1)NCc1ccc(F)cc1	7.5	1.5	-0.5	24.6*
COC(=O)c1cn(CCOc2ccccc2OC)c2ccccc12	-2.8	1.7	-6.4	21.6*
CCCc1nc2c(s1)CCc1onc(-c3cccc([N+](=O)[O-])c3)c1-2	4.1	2.0	-3.5	31.7*
CCOc1ccccc1-c1c2cc(O)c(=O)cc-2oc2cc(O)c(O)cc12	54.2*	-8.6	-1.1	16.4
O=C(O)c1ccc2c(c1)C(=O)/C(=C/c1ccccc1)C2=O	-1.1	-7.2	13.8	22.0*
COc1cccc(NC(=O)CN(C)C(=O)c2ccc(N3CCCCC3)c([N+](=O)[O-])c2)c1	-5.0	7.5	-10.6	4.8
O=C(/C=C/c1ccccc1[N+](=O)[O-])OCC(=O)c1ccccc1	-1.0	1.2	1.5	1.1
CC(CN(C)Cc1ccccc1)OC(=O)C1COc2ccccc2O1 (stereo not given)	-5.4	3.6	1.5	2.6
Cn1c(=O)c2c(nc(CN3CCc4ccccc4C3)n2Cc2cccc(Cl)c2)n(C)c1=O	0.6	-11.0	-5.2	23.1*
CC(C)(C)c1cc[n+](-c2[nH]c(=O)sc2C=N/N=C(\[O-])c2cccnc2)cc1	.	.	.	21.3*
Cc1cc(=O)n2nc(N3CCC(C(=O)N4CCN(Cc5ccccc5)CC4)CC3)sc2n1	-2.6	2.2	-6.3	23.6*
CCCNC1=C(N(C(C)=O)c2cccc(F)c2)C(=O)c2ccccc2C1=O	-5.9	-4.2	2.1	18.7
O=C(NCC(c1cccnc1)N1CCN(c2ccccc2F)CC1)c1ccco1 (stereo not given)	-2.2	0.3	3.5	1.9
C=CCOc1ccc(/C=C2\C(=N)N3N=C(S(=O)(=O)CC)SC3=NC2=O)cc1OC	1.6	-0.2	6.2	21.4*
SMILES	Rin1-Abl PPI inh	PKA-R1A act	PKA-R2B act	UCH37 DUB inh
CC(=O)N(C1=C(N2CCOCC2)C(=O)c2ccccc2C1=O)c1ccc(C(=O)O)cc1	-2.8	-1.9	-1.4	24.1*
C[C@@H]1CN([C@@H](C)CO)C(=O)CCCn2nncc2CO[C@H]1CN(C)Cc1ccncc1	-1.7	-3.8	-0.1	.
COc1ccccc1N=C1SC(C(=O)Nc2cccc(Cl)c2Cl)C(N)=C1C(N)=O (stereo not given)	-2.1	3.0	5.9	1.9
CCn1c(C)cc(/C=C2/SC(=S)N(CC(=O)O)C2=O)c1C	-1.9	-8.1	3.5	20.5*
CN(C)c1ccc(/C=[N+](\[O-])C(C)(C)C=NO)cc1	.	.	.	22.9*
O=C(NCCC1CCCCN1S(=O)(=O)c1ccc(F)cc1)C(=O)NC1CCCC1 (stereo not given)	-0.5	-4.1	6.5	1.0
COc1ccc(S(=O)(=O)N2CCN(Cc3ccc4c(c3)OCO4)CC2)cc1	1.8	-7.4	3.9	.
CC1(C(=O)NS(=O)(=O)c2ccccc2Cl)CCN1C(=O)C1CC1 (stereo not given)	3.6	.	.	.
Cc1ccc(NC2=C/C(=N\S(=O)(=O)c3cccs3)c3ccccc3C2=O)c(C)c1	1.9	2.8	-7.2	65.2*
COc1cc([N+](=O)[O-])cc(C=NNC(=O)C(C)Nc2ccccc2C)c1O (stereo not given)	.	.	.	20.2*
CCOC(=O)c1ccc(CC(=O)c2oc3cc(O)ccc3c2C)o1	1.2	-8.5	-9.7	-24.7
CCn1c(O)c(N=Nc2ccc(Cl)c(C(=O)O)c2)c2ccccc21	1.0	-1.6	5.0	20.2*
CCN(C[C@H]1N[C@@](Cc2ccccc2)(C(=O)OC)[C@H]2C(=O)N(C)C(=O)[C@@H]12)C(=O)c1ccc(F)cc1	2.8	-7.3	-6.3	0.3
COc1ccc(-c2ncncc2-c2csc(C)n2)c(O)c1OC	-3.8	-3.1	2.2	2.1
Cc1[nH][nH]c(=O)c1C(c1ccc(O)c(Br)c1)c1c(C)[nH][nH]c1=O	6.7	9.7	-5.7	2.9
CCc1ccc(C(=O)COC(=O)C(Cc2ccccc2)NC(=O)c2ccc(Cl)cc2)cc1 (stereo not given)	-2.9	-3.0	-7.3	4.5
O=C(COC(=O)c1ccc([N+](=O)[O-])o1)NC1CCS(=O)(=O)C1 (stereo not given)	-2.6	-1.0	0.1	24.9*
COc1ccc2c(c1OC)C(=O)OC2	0.2	-5.9	0.9	2.4
CCCCC(CC)C(=O)Oc1ccc(O)c(C(C)(C)C)c1 (stereo not given)	9.2*	-3.0	-9.7	.
CC(=O)NN=Cc1ccccc1OC/C=C/c1ccccc1	.	.	.	2.2
Cc1ccc[n+](CC(=O)/C=C2\N(C)c3ccccc3C2(C)C)c1	-2.3	-18.3	-14.1	20.4*
COc1ccc2c(c1)c(C(=O)CN1CCC3(CC1)OCCO3)c(C)n2C	0.9	-12.7	4.0	27.4*
O=C(NCCCN1CCOCC1)/C(=C/c1ccc(-c2cccc([N+](=O)[O-])c2)o1)NC(=O)c1ccccc1	-9.2	4.5	11.8	.
COc1cccc(/C=C/C(=O)OCC(=O)c2ccc(C)c(C)c2)c1OC	4.7	2.0	-5.6	-12.8
Cc1cccc(N=Cc2c(O)[nH]c3ccccc23)n1	.	.	.	-96.4
CCN(CC)c1nc(N)c2c(N)n(-c3ccccc3C)c(=S)c(C#N)c2c1C#N	3.2	-10.9	1.9	21.3*
COc1ccccc1NS(=O)(=O)c1cc(NC(=O)Cn2cnc3c2c(=O)n(C)c(=O)n3C)ccc1C	-0.9	-7.1	0.9	2.9
CCOC(=O)C1=C(O)/C(=C/c2ccc(-c3ccccc3C(=O)O)o2)SC1=Nc1ccc(OC)cc1	-1.8	-20.9	-3.3	23.5*
O=C1N[C@H](Cc2ccccc2)COC(=O)[C@@H](Cc2ccc(F)cc2)CC/C=C/C[C@H]1CC(=O)N(CCO)Cc1ccccc1	-0.1	-12.9	-5.2	22.2*

Source: PubChem (several laboratories)
